Measurements: ChEMBL document CHEMBL1125242, “Synthesis and anticonvulsant activity of 1-acyl-2-pyrrolidinone derivatives” (J Med Chem, 1991)

Key:
[1] = Solubility in pH 5.0 phosphate buffer (0.1 M) at 37 degrees Centigrade; Miscible; type: physicochemical
Mus musculus [2] = species on record: Mus musculus; experiment: Degradation rate constant in biological media of mouse brain homogenates.; type: ADME, organism-based
Outline: (§1)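 Tissues come from male ddY mice (20–30 g) and male Wistar rats (200–250 g). Liver and brain are homogenized at 0–5 °C to 40% in pH 7.4 isotonic phosphate buffer and spun at 2500g for 15 min; the supernatant is used. Plasma is also used. A 0.1 M acetonitrile stock gives 1 mM final. Incubation at 37 ± 0.2 °C; apparent rate constant in h⁻¹.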

Mus musculus [3] = species on record: Mus musculus; experiment: Degradation rate constant in biological media of mouse liver homogenates.; type: ADME, organism-based; outline: as §1
Rattus norvegicus [4] = species on record: Rattus norvegicus; experiment: Degradation rate constant in biological media of rat brain homogenates.; type: ADME, organism-based; outline: as §1
Rattus norvegicus [5] = species on record: Rattus norvegicus; experiment: Degradation rate constant in biological media of rat liver homogenates.; type: ADME, organism-based; outline: as §1
Rattus norvegicus [6] = species on record: Rattus norvegicus; experiment: Degradation rate constant in biological media of rat plasma homogenates.; type: ADME, organism-based; outline: as §1
[7] = Degradation rate constant in the buffer solution(pH 7.4) was studied as a measure of the stability of the compound.; type: physicochemical
Outline: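 A 0.1 M acetonitrile stock is added to preheated pH 7.4 phosphate buffer (0.1 M total, ionic strength 0.3 with NaCl) to 1 mM at 37 ± 0.2 °C. Aliquots are sampled over time. Pseudo-first-order fit gives the apparent rate constant in h⁻¹.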

[8] = Apparent partition coefficient between 1-octanol and pH 5.0 phosphate buffer (0.1 M) at 37 degrees Centigrade.; type: physicochemical; settings: 1-octanol/phosphate buffer, read-out: LogD5.0
Outline: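 Final drug concentration 2 mM. The value is reported as the log of the apparent partition coefficient.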

Mus musculus [9] = species on record: Mus musculus; experiment: Latency to the onset of generalized clonic epileptic seizures by picrotoxin was measured and evaluated as a percent of the control in mice.; type: functional; design: concentration or dose not given beside the values
Outline: (§2)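 Male ddY mice (20–30 g) were given compound i.p. at 200 mg/kg as a suspension in pH 7.4 isotonic phosphate buffer with 1% CMC-Na, 15 min before s.c. picrotoxin 5 mg/kg. Dosing volume was 0.1 mL/10 g, and controls received vehicle. Latency to generalized clonic seizure and survival time were each expressed as % of control.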

Mus musculus [10] = species on record: Mus musculus; experiment: Latency to the protection against lethality by picrotoxin was measured and evaluated as a percent of the control in mice.; type: functional; design: concentration or dose not given beside the values; outline: as §2
Mus musculus [11] = species on record: Mus musculus; experiment: Compounds were evaluated for the effect on electroconvulsive-shock-induced disruption (ECS) of the memory of passive avoidance response (antiamnesic activity) in mice and expressed as latency.; type: functional
Outline: (§3)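 Male ddY mice (20–25 g) are dosed i.p. at 200 mg/kg as a suspension in pH 7.4 isotonic phosphate buffer with 1% CMC-Na (0.1 mL/10 g), 60 min before training. A two-compartment step-through box is used: lighted compartment, darkened compartment with grid floor, 30 V foot shock. Memory is disrupted by electroconvulsive shock. Mean ± SEM; Student's t test versus the ECS group.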

Mus musculus [12] = species on record: Mus musculus; experiment: Compounds were evaluated for the effect on electroconvulsive-shock-induced disruption (ECS) of the memory of passive avoidance response (antiamnesic activity) in mice and expressed as learning time.; type: functional; outline: as §3
Mus musculus [13] = experiment: Onset for sleeping time after administration in mice induced by sodium pentobarbital; type: functional
Outline: (§4)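 Male ddY mice (20–30 g) are dosed i.p. at 50 mg/kg as a suspension in pH 7.4 isotonic phosphate buffer with 1% CMC-Na (0.1 mL/10 g), 30 min before i.p. sodium pentobarbital (45 mg/kg). Loss of righting reflex and sleeping time are recorded per mouse. Mean ± SEM; Student's t test versus control.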

Mus musculus [14] = experiment: Sleeping time in mice after administration in mice induced by sodium pentobarbital; type: functional; outline: as §4
Mus musculus [15] = species on record: Mus musculus; experiment: Survival ratio was calculated for determination of dose dependency.; type: functional
Outline: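 In male ddY mice (20–30 g), compound was given i.p. at varied doses as a suspension in pH 7.4 isotonic phosphate buffer with 1% CMC-Na, 15 min before s.c. picrotoxin 5 mg/kg. Dosing volume was 0.1 mL/10 g. Over 2 h of observation, the fraction of mice surviving was recorded at each dose to define dose dependency.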

Mus musculus [16] = species on record: Mus musculus; experiment: Compounds were evaluated for the effect on electroconvulsive-shock-induced disruption (ECS) of the memory of passive avoidance response (anti-amnesic activity) in mice and expressed as latency.; type: functional; outline: as §3

Row | SMILES | Saq [1] | Degradation rate constant (Mus musculus [2]) [h⁻¹] | Degradation rate constant (Mus musculus [3]) [h⁻¹] | Degradation rate constant (Rattus norvegicus [4]) [h⁻¹] | Degradation rate constant (Rattus norvegicus [5]) [h⁻¹] | Degradation rate constant (Rattus norvegicus [6]) [h⁻¹] | Degradation rate constant [7] [h⁻¹] | logD [8] | Latency to clonic seizure onset (% of control) (Mus musculus [9]) [%] | Survival time (Mus musculus [10]) [%] | Latency (Mus musculus [11]) [s] | Learning time (Mus musculus [12]) [s] | Onset for sleep (Mus musculus [13]) [min] | Sleeping time (Mus musculus [14]) [min] | Survival ratio (Mus musculus [15]) | Latency (Mus musculus [16]) [s] | Onset for sleep, min (Mus musculus [13])
1 | CC(=O)N1CCCC1=O | Miscible | 0.01 | 0.221 | 0.014 | 0.097 | 0.028 | 0.015 | -0.05 | 97 | 144 | 101.7 | 15.3 | 6.9 | 38.2 | 0 | – | –
2 | CCCCCCC(=O)N1CCCC1=O | – | 0.086 | 11.9 | 0.075 | 14.6 | 0.056 | 0.012 | 3.04 | 124 | 116 | – | 20.4 | 7.9 | 61.8 | 0 | 240.6 | –
3 | CCCCC(=O)N1CCCC1=O | – | – | – | – | – | – | – | – | 78 | 107 | – | – | – | – | 0 | – | –
4 | CCCC(=O)N1CCCC1=O | – | 0.016 | 1.35 | 0.016 | 3.11 | 0.054 | 0.006 | 1.18 | 92 | 142 | – | – | 7.2 | 92 | 0 | – | –
5 | CCCCCCCCCC(=O)N1CCCC1=O | – | 0.326 | 2.53 | 0.381 | 2.87 | 0.025 | 0.008 | 4.33 | 302 | 364 | – | – | – | – | 50 | – | –
6 | CCC(=O)N1CCCC1=O | – | – | – | – | – | – | – | – | 104 | 112 | – | – | – | – | 0 | – | –
7 | O=C(O)CCC(=O)N1CCCC1=O | – | – | – | – | – | – | – | – | 113 | 93 | – | – | – | – | 0 | – | –
8 | O=C1CCCN1C(=O)c1ccccc1 | – | – | – | – | – | – | – | – | 114 | 93 | – | – | – | – | 0 | – | –
9 | CCCCCCCCCCCC(=O)NCCCC(=O)O | – | – | – | – | – | – | – | – | 493 | 388 | – | – | – | – | 60 | – | –
10 | CC(C)(C)C(=O)N1CCCC1=O | – | – | – | – | – | – | – | – | 101 | 120 | – | – | – | – | 0 | – | –
11 | O=C1CCCN1C(=O)Cc1ccccc1 | – | – | – | – | – | – | – | – | 106 | 281 | – | – | – | – | 33 | – | –
12 | CCCCCCCCCCCC(=O)N1CCCC1=O | – | 0.155 | 0.789 | 0.233 | 1.23 | 0.016 | 0.007 | 5.05 | 129 | 494 | 278.8 | 19.4 | 9.6 | 47.4 | 80 | – | –
13 | O=C1CCCN1 [2-PYRROLIDONE] | Miscible | 0.002 | 0.034 | 0.016 | 0.03 | 0.018 | < 0.0001 | – | 107 | 102 | – | – | 10.2 | 24.8 | 0 | – | –
14 | CCC1(C)CC(=O)NC1=O (stereo unspecified) [ETHOSUXIMIDE] | – | – | – | – | – | – | – | – | 792 | 577 | – | – | – | – | 100 | – | –
15 | NCCCC(=O)O [GAMMA-AMINOBUTYRIC ACID] | – | – | – | – | – | – | – | -3.33 | 115 | 112 | – | – | 10.1 | 25.7 | – | – | –
16 | CCCC(CCC)C(=O)O [VALPROIC ACID] | – | – | – | – | – | – | – | – | 171 | 472 | – | – | – | 36.4 | 63 | – | 10
